ABCB1 inh: inhibitors of human ABCB1 transporter, ABCG2 counter-screen; P08183; CCRF-Adr cells, JC-1 efflux, flow cytometry; inhibition, % at 6.6 µM; 190,000 compounds, 0.067% hits; in the data active means inhibition above about 40%;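 further: 0% = vehicle and 100% = reference inhibitor; higher value means more JC-1 retained so stronger ABCB1 efflux block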
Target sequence (P08183 whole entry, looked up): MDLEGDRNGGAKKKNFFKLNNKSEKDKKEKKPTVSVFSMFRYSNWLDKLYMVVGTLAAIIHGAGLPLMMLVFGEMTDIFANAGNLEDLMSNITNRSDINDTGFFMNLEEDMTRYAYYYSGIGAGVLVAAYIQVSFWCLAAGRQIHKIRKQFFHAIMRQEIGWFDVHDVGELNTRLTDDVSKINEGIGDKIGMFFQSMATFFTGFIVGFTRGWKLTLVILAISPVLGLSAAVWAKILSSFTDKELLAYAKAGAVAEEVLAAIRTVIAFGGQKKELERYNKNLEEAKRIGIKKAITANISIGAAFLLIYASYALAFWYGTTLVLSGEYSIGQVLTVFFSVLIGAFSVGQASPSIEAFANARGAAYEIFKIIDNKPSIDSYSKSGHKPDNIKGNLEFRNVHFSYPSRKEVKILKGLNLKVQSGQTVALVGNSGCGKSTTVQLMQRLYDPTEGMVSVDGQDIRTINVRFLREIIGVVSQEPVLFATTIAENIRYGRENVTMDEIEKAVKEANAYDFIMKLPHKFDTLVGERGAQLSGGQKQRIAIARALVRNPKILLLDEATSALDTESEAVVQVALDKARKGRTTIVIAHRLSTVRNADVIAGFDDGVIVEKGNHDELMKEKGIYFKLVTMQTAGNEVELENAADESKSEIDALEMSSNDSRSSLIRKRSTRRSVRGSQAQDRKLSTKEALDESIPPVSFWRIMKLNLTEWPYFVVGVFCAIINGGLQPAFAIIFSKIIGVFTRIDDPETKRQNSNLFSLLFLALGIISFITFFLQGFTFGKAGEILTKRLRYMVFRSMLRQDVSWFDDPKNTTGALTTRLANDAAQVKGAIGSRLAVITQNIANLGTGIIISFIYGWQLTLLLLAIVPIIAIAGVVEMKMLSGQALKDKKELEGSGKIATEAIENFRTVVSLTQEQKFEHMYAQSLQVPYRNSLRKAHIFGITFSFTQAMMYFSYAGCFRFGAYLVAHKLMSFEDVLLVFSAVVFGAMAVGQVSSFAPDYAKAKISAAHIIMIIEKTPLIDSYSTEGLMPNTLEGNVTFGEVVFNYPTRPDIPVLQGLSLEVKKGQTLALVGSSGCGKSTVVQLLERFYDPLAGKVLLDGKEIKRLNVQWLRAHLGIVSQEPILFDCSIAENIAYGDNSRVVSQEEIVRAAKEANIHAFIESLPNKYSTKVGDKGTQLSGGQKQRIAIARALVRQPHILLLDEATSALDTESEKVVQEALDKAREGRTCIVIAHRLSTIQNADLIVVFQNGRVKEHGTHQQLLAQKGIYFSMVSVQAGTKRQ
RGS16-Gao: regulators of human RGS16-Galphao interaction; O15492+P09471; bead-based flow cytometry RGS16-Galphao binding, fluorescence; actives lie on both sides; binding response (% of control), % at 10 µM; 220,000 compounds, 0.38% hits; AID 1441;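 further: Galphao activated by GDP with aluminum fluoride before binding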
RGS4-Gao reg: human RGS4-Galphao interaction regulation | Multiplexed bead flow cytometry, RGS4-Galphao binding; actives lie on both sides | binding response (% of control), % at 10 µM | P09471 | 220,000 compounds, 0.33% hits | AID 1415; in the data active means binding response below about 49% or above about 150%; inactive means in between;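 further: fluorescent Galphao activated with aluminum fluoride binding bead-coupled RGS4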
RGS7-Gao: modulates binding of RGS7 to human Galphao; Multiplexed bead flow cytometry; actives lie on both sides; binding response (% of control), % at 10 µM; 220,000 compounds, 0.35% hits; in the data active means binding response below about 49% or above about 150%; inconclusive means no clear call, values can overlap the other calls; inactive means in between;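 further: fluorescent Galphao held in activated GDP-AlF4 state binding bead-coupled RGS7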
RGS8-Gao: modulates binding of RGS8 to human Galphao; multiplexed bead flow cytometry; actives lie on both sides; response (percent of control binding), % at 10 µM; 220,000 compounds, 0.34% hits; AID 1423; in the data active means response below about 60% or above about 140%; inactive means in between;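 further: Galphao activated as the GDP aluminium fluoride complex binding bead-coupled RGS8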
ABCG2 block: blocks JC-1 efflux by human ABCG2 transporter; inhibition, % at 6.6 µM; 190,000 compounds, 0.1% hits; IgMXP3 cells, flow cytometry; Q9UNQ0;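 active means inhibition above 80%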;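 further: 0% = DMSO and 100% = nicardipine control wells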
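System: two drug-resistant human cell lines, ABCG2 and ABCB1; controls: nicardipine high and DMSO low controls; times: 10 min exposure at 25 °C with rotation, no wash; detection: flow cytometry of retained JC-1 fluorescence; read-out basis: percent efflux inhibition, scaled nicardipine 100% to DMSO 0%; doses: one concentration, 6.6 µM final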
RGS4-Gao HTS: RGS4-Galphao interaction regulator (human); shares compounds with RGS16-Gao; multiplexed bead flow cytometry, RGS–Galpha-o binding; RGS4–Galpha-o binding response, % at 10 µM; 1,600 compounds, 99% hits;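 further: fluorescently labeled Galpha-o bound to GDP with aluminium fluoride binding biotinylated RGS beads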
Biotin-avidin: biotin-avidin bead binding disruption counter-screen; inhibition, % at 10 µM; shares compounds with RGS16-Gao; streptavidin beads, fluorescein-biotin binding, flow cytometry; 1,700 tested, under 10 active;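 active means inhibition above 50%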;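 further: median green fluorescence of gated singlet beads compared with DMSO control wells; 0% = DMSO wells and 100% = complete loss of bead fluorescence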
RGS8-Gao confirm: confirmation of regulators of human RGS8-Galphao interaction. shares compounds with RGS16-Gao. bead-based flow cytometry RGS8-Galphao binding, fluorescence; actives lie on both sides. binding response (% of control), % at 10 µM. 1,700 compounds, 3% hits; in the data active means binding response below about 72% or above about 130%; inactive means in between;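 further: Galphao activated as GDP AlF4 complex before binding bead RGS8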
RGS7-Gao single: confirmation of regulators of human RGS7-Galphao interaction; shares compounds with RGS16-Gao; bead-based flow cytometry RGS7-Galphao binding; actives lie on both sides; 1,700 compounds, 7.8% hits; response (percent of control binding), % at 10 µM; AID 1837; in the data active means response below about 75% or above about 130%; inactive means in between;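 further: fluorescent Galphao activated with GDP and aluminum fluoride binding bead-coupled RGS7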
RGS16-Gao single: confirmation of regulators of human RGS16-Galphao interaction. shares compounds with RGS16-Gao. bead-based flow cytometry, RGS16-Galphao binding; actives lie on both sides. response (% of control binding), % at 10 µM. 1,700 compounds, 4% hits; in the data active means response below about 74% or above about 130%; inactive means in between;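 further: Galphao activated as the GDP aluminium fluoride complex binding bead-coupled RGS16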
RGS4-Gao confirm: confirmation of regulators of human RGS4-Galphao interaction; shares compounds with RGS16-Gao; RGS4-Galphao binding, multiplexed bead flow cytometry; actives lie on both sides; binding response (% of control), % at 10 µM; 1,700 compounds, 4% hits; in the data active means binding response below about 74% or above about 130%; inactive means in between
RGS19-Gao conf: RGS19-Galphao interaction regulation, single point confirmation; bead-based flow cytometry RGS19-Galphao binding; actives lie on both sides; response (percent of control binding), % at 10 µM; 1,700 compounds, 5% hits; shares compounds with RGS16-Gao; in the data active means response below about 50% or above about 160%; inactive means in between;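 further: 100% = no compound control and 0% = blank background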
Numbers without * were called inactive; [ ] = another dose, or the depositor's remark. Most compounds without a hit are left out; they make up all but 0.9% or so of the library. Unless noted, how the calls were made is not given here.

O=C(NCCSCc1ccc(Cl)cc1Cl)c1ccc(CN2CCOCC2)cc1 was read as ABCB1 inh 2, RGS16-Gao -10*, RGS4-Gao reg -21*, RGS7-Gao -2.0*, RGS8-Gao 13*, ABCG2 block 7, Biotin-avidin 1, RGS8-Gao confirm 99, RGS7-Gao single 100, RGS16-Gao single 99, RGS4-Gao confirm 99 and RGS19-Gao conf 108.
`CSCCC(C(=O)OC1CCOC1=O)N1C(=O)c2ccccc2C1=O` (configuration not stated) gave ABCB1 inh 0, RGS16-Gao 97, RGS4-Gao reg 97, RGS7-Gao 96, RGS8-Gao 102 and ABCG2 block 1.
CCCCCC(=O)N/N=C(\C)c1ccc(NC(=O)c2ccco2)cc1 was read as ABCB1 inh 0, RGS16-Gao 113, RGS4-Gao reg 112, RGS7-Gao 110, RGS8-Gao 107 and ABCG2 block 6.
For Cc1nn(C(C)C(=O)NCCCc2ccccc2)c(=O)c2cc3occc3n12 (configuration not stated) the results were ABCB1 inh 0, RGS16-Gao 167, RGS4-Gao reg 134, RGS7-Gao 139, ABCG2 block -1, Biotin-avidin -2, RGS8-Gao confirm 93, RGS7-Gao single 88, RGS16-Gao single 95, RGS4-Gao confirm 93 and RGS19-Gao conf 80.
For CN(Cc1nc(-c2cccs2)no1)CC(O)c1ccccc1 (configuration not stated) the results were ABCB1 inh 1, RGS16-Gao 102, RGS4-Gao reg 104, RGS7-Gao 97, RGS8-Gao 104 and ABCG2 block 1.
For CC(C)CC(=O)NC1(C(F)(F)F)C(=O)N(CC(C)C)C2=C1C(=O)CC(C)(C)C2 (configuration not stated) the results were ABCB1 inh 0, RGS16-Gao 167, RGS4-Gao reg 165*[activator], RGS7-Gao 169*[activator], RGS8-Gao 155*[activator], ABCG2 block 1, Biotin-avidin 0, RGS8-Gao confirm 96, RGS7-Gao single 88, RGS16-Gao single 93, RGS4-Gao confirm 94 and RGS19-Gao conf 80.
Screening COc1ccc(C)cc1NC(=O)Nc1ccccc1 returned ABCB1 inh 1, RGS16-Gao 98, RGS4-Gao reg 104, RGS7-Gao 104, RGS8-Gao 101 and ABCG2 block 7.
Screening COc1ccccc1N(C)S(=O)(=O)c1ccc(C(=O)OCC(=O)NCCC2=CCCCC2)cc1 returned ABCB1 inh 3, RGS16-Gao 45, RGS4-Gao reg 96, RGS7-Gao 98, RGS8-Gao 86 and ABCG2 block 15.
Screening Oc1ccc(/C=N/Nc2ncnc3nc[nH]c23)cc1 returned RGS16-Gao 33, RGS4-Gao reg 37*, RGS7-Gao inconclusive, RGS8-Gao 52*, Biotin-avidin -2, RGS8-Gao confirm 102, RGS7-Gao single 84, RGS16-Gao single 95, RGS4-Gao confirm 84 and RGS19-Gao conf 117.
`O=C(O)c1cc([N+](=O)[O-])cc2c1nnn2O` gave ABCB1 inh 1, RGS16-Gao 105, RGS4-Gao reg 100, RGS7-Gao 106, RGS8-Gao 103 and ABCG2 block 1.
For O=C(Nc1nc(-c2ccccc2)c(C(=O)c2ccccc2)s1)c1ccc(S(=O)(=O)N2CCCC2)cc1 the results were ABCB1 inh 22, RGS16-Gao 349*[activator], RGS4-Gao reg 297*[activator], RGS7-Gao 381*[activator], RGS8-Gao 135, ABCG2 block 17, Biotin-avidin 1, RGS8-Gao confirm 104, RGS7-Gao single 101, RGS16-Gao single 101, RGS4-Gao confirm 103 and RGS19-Gao conf 91.
Cc1ccccc1-c1nn(-c2ccc(F)cc2F)cc1CNCCCN(C)C was read as ABCB1 inh 0, RGS16-Gao 104, RGS4-Gao reg 100, RGS7-Gao 95, RGS8-Gao 104 and ABCG2 block 0.
For CN(C)/C=N/c1c(C#N)cnn1-c1ccc(C(F)(F)F)cn1 the results were ABCB1 inh 0, RGS16-Gao -122*, RGS4-Gao reg 61, RGS7-Gao 70, RGS8-Gao 70, ABCG2 block 3, RGS4-Gao HTS 61*, Biotin-avidin 4, RGS8-Gao confirm 105, RGS7-Gao single 83, RGS16-Gao single 102, RGS4-Gao confirm 90 and RGS19-Gao conf 64.
COc1ccc(NC(=O)C2CC(=O)OC2c2ccccc2)cc1 (configuration not stated) was read as ABCB1 inh 0, RGS16-Gao 24*, RGS4-Gao reg 96, RGS7-Gao 99, RGS8-Gao 90, ABCG2 block 0, RGS4-Gao HTS 96*, Biotin-avidin 0, RGS8-Gao confirm 104, RGS7-Gao single 103, RGS16-Gao single 104, RGS4-Gao confirm 103 and RGS19-Gao conf 102.
For C/C(=N\NC(=O)c1c(Br)c(C)nn1C)c1cccc(NC(=O)c2ccccc2F)c1 the results were ABCB1 inh 2, RGS16-Gao 103, RGS4-Gao reg 100, RGS7-Gao 100, RGS8-Gao 100 and ABCG2 block 10.
`O=S(=O)(CCSc1ccc(C(F)(F)F)cn1)c1ccc(Cl)cc1` gave RGS16-Gao 98, RGS4-Gao reg 99, RGS7-Gao inconclusive and RGS8-Gao 100.
For CCOc1cc2c(cc1/C=C1/NC(=O)N(CC(=O)OC)C1=O)OCO2 the results were ABCB1 inh 0, RGS16-Gao 103, RGS4-Gao reg 99, RGS7-Gao 100, RGS8-Gao 102 and ABCG2 block 1.

Compound activity deposited in PubChem BioAssay by NMMLSC.
